Screening data (PubChem)
WT yeast gro inh: growth inhibition of WT yeast, mitochondrial fusion screen; mitochondrial fusion phenotypic screen, WT strain; inhibition, % at 10 µM; 2.1% of 190,000 active; in the data active = inhibition above about 58%; tested in S. cerevisiae
Cl transport mod: KCC2 (human) Cl- transport modulation. Q9H2X9. KCC2 cells, thallium flux FluoZin-2 fluorescence. B-score of Tl+ flux slope (higher = more flux/activation; lower = inhibition) at 10 µM. 2.2% of 190,000 active;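 active = thallium flux slope and its plate-corrected score both differing from the plate sample mean at a set confidence after two filtering rounds, in either direction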;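 also: slope of fluorescence scaled to starting intensity during 10 to 20 s after thallium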
ROMK primary: modulates human ROMK potassium channel activity; 2% of 130,000 active; AID 1918; Tet-inducible ROMK, thallium flux fluorescence; actives lie on both sides; B-score at 10 µM; P48048;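 active = signal ratio slope over the read window, or its plate-corrected B-score, at least 3 SD from the plate mean, either direction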;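 also: B-score of the F/F0 ratio slope over 7 to 12 s after thallium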
Target sequence (P48048 whole entry, looked up): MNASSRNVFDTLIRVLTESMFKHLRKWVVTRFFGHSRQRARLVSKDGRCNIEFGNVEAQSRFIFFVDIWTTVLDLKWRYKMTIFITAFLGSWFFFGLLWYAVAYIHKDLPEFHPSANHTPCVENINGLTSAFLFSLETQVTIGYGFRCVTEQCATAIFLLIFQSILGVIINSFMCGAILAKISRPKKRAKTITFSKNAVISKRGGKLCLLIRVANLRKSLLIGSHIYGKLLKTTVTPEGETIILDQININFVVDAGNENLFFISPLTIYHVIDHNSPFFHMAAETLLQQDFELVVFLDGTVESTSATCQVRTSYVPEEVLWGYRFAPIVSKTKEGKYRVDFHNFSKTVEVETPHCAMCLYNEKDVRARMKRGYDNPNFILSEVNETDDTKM
Diaphorase inh: inhibits diaphorase or chemically oxidizes, flagging diaphorase assay artifacts. AID 1217. 0.69% of 190,000 active. inhibition, % at 20 µM. diaphorase resazurin-to-resorufin fluorescence, NADH, 16 min; bacterial (C. kluyveri) enzyme, not human;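 active = primary screen inhibition at 20 µM above a set limit, cut at about 50% in these data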;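 also: plate controls were DMSO with full reaction for no effect and wells lacking NADH for full effect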
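System: Diaphorase enzyme from Clostridium kluyveri | Amount: Enzyme working solution with 0.14 U/mL diaphorase | Benchmarks: No-NADH positive control and DMSO neutral control | Signal: Fluorescence of resorufin formed from resazurin, Ex 544/Em 590 nm | Schedule: 16-min room-temperature incubation before reading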
Diaph act CS: counter-screen for diaphorase-based assays: diaphorase activators and chemical reducers | AID 1229 | Diaphorase/resazurin coupled assay, resorufin fluorescence, 16 min; stronger effect = higher value; 1 = vehicle wells, 0 = NADH-free wells | 0.005% of 190,000 active | activation factor at 20 µM;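 active = diaphorase activity raised at least twofold by the compound at 20 µM; inactive = activation factor below 2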
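Test system: Clostridium kluyveri diaphorase, purified enzyme; input: enzyme 0.07 U/mL final; buffer or medium: 50 mM HEPES pH 7.4 with 4.542 mM MgCl2, 0.005% Tween 20; also added: 0.114 mM NADH and 0.1 mM resazurin, final amounts; schedule: 16 min enzyme reaction, ambient temperature; technique: fluorescence of resorufin, 544 nm excitation, 590 nm emission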
L major viab: reduces viability of Leishmania major promastigotes; resazurin fluorescence viability; inhibition, % at 10 µM; 9% of 200,000 active; in the data active = inhibition above about 50%;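 also: promastigotes grown with compound for 44 hours at 28 °C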
Lmaj promast 1uM: inhibitors of Leishmania major promastigote growth, repeat at 1 uM | L. major promastigote growth, resazurin fluorescence, 48 h | inhibition, % at 1 µM | shares compounds with L major viab | AID 1258 | 13% of 1,100 active;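 active = inhibition above about 50% in both repeat tests, limit read from the data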
An asterisk follows results filed as active. Rows were chosen to be rich in hits. Some 12% of all compounds tested hit in one or more screens of this group.

`Cc1cc(C(=O)Cn2nc(C(=O)O)c3ccccc3c2=O)c(C)n1CCc1ccc(Cl)cc1` gave WT yeast gro inh 22, Cl transport mod -1.7, ROMK primary -0.11, Diaphorase inh 22, Diaph act CS 0.8 and L major viab 30.
For O=C(N/N=C/c1ccc(Cl)cc1)C(=O)N1CCCCCC1 the results were WT yeast gro inh 3, Cl transport mod 0.1, ROMK primary 0.025 and L major viab 18.
`CCCC(C)NC(=O)c1cc(Cl)ccc1OC` (centres undefined) gave WT yeast gro inh -9, ROMK primary -0.66, Diaphorase inh 2, Diaph act CS 1 and L major viab -4.
Screening Cc1ccc(NC(=O)c2oc3ccccc3c2NC(=O)c2ccc3c(c2)OCO3)cc1 returned WT yeast gro inh -7, ROMK primary -0.37, Diaphorase inh -2, Diaph act CS 1 and L major viab 22.
For COc1ccc(CSC2=NCCN2)cc1Cl the results were WT yeast gro inh -10, Cl transport mod 0.85, ROMK primary -0.52, Diaphorase inh 9, Diaph act CS 0.9, L major viab 99* and Lmaj promast 1uM -11.
Screening CC1Cc2ccccc2N1C(=S)Nc1ccc(S(N)(=O)=O)cc1 (centres undefined) returned WT yeast gro inh -13, Cl transport mod 1.9, ROMK primary -0.11, Diaphorase inh 5, Diaph act CS 0.9, L major viab 80* and Lmaj promast 1uM -22.
COc1cc2c(C#N)c(N3CCN(c4ccccc4OC)CC3)nc(N)c2c(N)n1 was read as WT yeast gro inh 3, Cl transport mod -2.3, Diaphorase inh 50, Diaph act CS 0.5, L major viab 73* and Lmaj promast 1uM 33.
For Cc1cccc(NCCC(=O)c2ccc(Br)cc2)c1 the results were WT yeast gro inh 1, Diaphorase inh 20, Diaph act CS 0.8, L major viab 54* and Lmaj promast 1uM -11.
For CCOC(=O)C(C)On1c(-c2cccc(Cl)c2)nc2ccc([N+](=O)[O-])cc21 (centres undefined) the results were WT yeast gro inh 34, Cl transport mod -0.45, ROMK primary -0.11, Diaphorase inh 13, Diaph act CS 0.9, L major viab 95* and Lmaj promast 1uM -3.
`COc1ccc(Cl)cc1C(=O)CSc1nnnn1C1CCCC1` gave WT yeast gro inh 5, ROMK primary -0.74, Diaphorase inh 14, Diaph act CS 0.9 and L major viab 7.
`Cc1cc(C)c2cc(C=O)c(Cl)nc2c1` gave WT yeast gro inh 5, Cl transport mod -1.4, Diaphorase inh 9, Diaph act CS 0.9, L major viab 58* and Lmaj promast 1uM -7.
O=C(c1cccc([N+](=O)[O-])c1)c1ccc2c(c1)C(=O)N(c1c[nH]c(=O)[nH]c1=O)C2=O was read as WT yeast gro inh -9, Cl transport mod 0.05, ROMK primary 0.2, Diaphorase inh 29, Diaph act CS 0.7 and L major viab -5.
Cn1c(-c2ccc(-c3ccccc3)cc2)c[nH]c1=S was read as WT yeast gro inh 1, Cl transport mod 2.2, Diaphorase inh 33, Diaph act CS 0.7, L major viab 57* and Lmaj promast 1uM -4.
`CC(c1ccccc1C(O)(c1ccccc1)c1ccccc1)N(C)C` (centres undefined) gave WT yeast gro inh 15, Cl transport mod 0.25, Diaphorase inh -5, Diaph act CS 1, L major viab 99* and Lmaj promast 1uM 26.
O=C(c1cccc(Br)c1)c1cn(-c2ccccc2)nc1C(=O)c1ccccc1 was read as WT yeast gro inh 0, Cl transport mod 1.8, ROMK primary -0.84, Diaphorase inh 10, Diaph act CS 0.9, L major viab 88* and Lmaj promast 1uM 7.
`COc1cccc(C2NC(=S)NC3=C2CCc2ccccc23)c1` (centres undefined) gave WT yeast gro inh 6, Cl transport mod 0.59, ROMK primary -0.23, Diaphorase inh -3, Diaph act CS 1 and L major viab -2.
NNc1nc2c(F)cccc2s1 was read as WT yeast gro inh 8, Cl transport mod 0.027, Diaphorase inh 14, Diaph act CS 0.9 and L major viab -3.
CCOc1ccccc1CNCc1ccc(F)cc1 was read as WT yeast gro inh 4, Cl transport mod 0.22, ROMK primary -0.33, Diaphorase inh 0, Diaph act CS 1, L major viab 54* and Lmaj promast 1uM -8.
